As a reminder, the inhibition is the share of the control response that was lost under treatment.

Assay [1] concerns the target MAP kinase-activated protein kinase 2 (Homo sapiens) (UniProt P49137). The assay can be described thus: Inhibition of human recombinant MAPKAPK2 at 15 nM in presence of ATP by radiometric assay relative to control.
Assay [2] has as its system G protein-coupled receptor kinase 7 (Homo sapiens). The assay can be described thus: Inhibition of human recombinant GPRK7 at 15 nM in presence of ATP by radiometric assay relative to control.
The target of assay [3] is Protein-tyrosine kinase 6 (Homo sapiens) (UniProt Q13882). Briefly: Inhibition of human recombinant BRK at 15 nM in presence of ATP by radiometric assay relative to control. The method in brief: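 Part of a radiometric in vitro activity panel of 327 recombinant human kinases. Each kinase was tested in duplicate at one inhibitor concentration. Activity remaining was expressed as a percentage of the vehicle control, and percent inhibition was taken as 100 minus that value.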

Assay [4] has as its target Interleukin-1 receptor-associated kinase 1 (Homo sapiens) (UniProt P51617). Briefly: Inhibition of human recombinant IRAK1 at 15 nM related to control ULK1.
For assay [5], the target named is Serine/threonine-protein kinase 32B (Homo sapiens) (UniProt Q9NY57). The assay can be described thus: Inhibition of human recombinant YANK2 at 40 nM related to control ULK1.
The target of assay [6] is Tyrosine-protein kinase Tec (Homo sapiens) (UniProt P42680). The assay can be described thus: Inhibition of human recombinant TEC at 40 nM in presence of ATP by radiometric assay relative to control.
The target in assay [7] is T1, Serine/threonine-protein kinase STK11 (Homo sapiens) (UniProt Q15831).
T1 sequence (whole entry): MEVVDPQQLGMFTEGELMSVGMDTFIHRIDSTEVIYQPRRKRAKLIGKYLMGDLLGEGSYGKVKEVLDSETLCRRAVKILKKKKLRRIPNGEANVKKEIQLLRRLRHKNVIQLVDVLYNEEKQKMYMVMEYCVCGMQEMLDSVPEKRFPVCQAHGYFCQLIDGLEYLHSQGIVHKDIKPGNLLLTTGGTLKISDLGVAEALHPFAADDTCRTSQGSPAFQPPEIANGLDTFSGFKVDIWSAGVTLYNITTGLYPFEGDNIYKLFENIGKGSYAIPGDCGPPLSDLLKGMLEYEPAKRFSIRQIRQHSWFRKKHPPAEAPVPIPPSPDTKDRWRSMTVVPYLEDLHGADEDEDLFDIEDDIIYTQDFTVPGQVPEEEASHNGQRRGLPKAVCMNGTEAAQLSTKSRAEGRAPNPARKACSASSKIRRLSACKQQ
Briefly: Inhibition of human recombinant LKB1 at 40 nM related to control ULK1.

Assay [8] has as its target T2, Serine/threonine-protein kinase A-Raf (Homo sapiens) (UniProt P10398).
T2 sequence (whole entry): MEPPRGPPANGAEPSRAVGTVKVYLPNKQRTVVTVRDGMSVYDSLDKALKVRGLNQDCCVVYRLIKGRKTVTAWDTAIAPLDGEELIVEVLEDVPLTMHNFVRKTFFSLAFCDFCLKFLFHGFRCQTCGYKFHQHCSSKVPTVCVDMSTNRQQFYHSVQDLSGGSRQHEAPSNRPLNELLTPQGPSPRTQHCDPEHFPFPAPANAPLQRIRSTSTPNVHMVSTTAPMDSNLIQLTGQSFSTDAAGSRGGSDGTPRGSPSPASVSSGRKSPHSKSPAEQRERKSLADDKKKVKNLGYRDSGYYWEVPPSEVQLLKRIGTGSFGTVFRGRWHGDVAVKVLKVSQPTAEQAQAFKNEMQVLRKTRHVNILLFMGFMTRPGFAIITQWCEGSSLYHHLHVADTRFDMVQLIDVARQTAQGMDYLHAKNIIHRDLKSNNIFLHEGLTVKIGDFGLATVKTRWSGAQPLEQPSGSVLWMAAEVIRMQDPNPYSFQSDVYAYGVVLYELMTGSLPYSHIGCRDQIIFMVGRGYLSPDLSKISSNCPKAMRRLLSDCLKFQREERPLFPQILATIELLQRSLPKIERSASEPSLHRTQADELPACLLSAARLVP
The assay can be described thus: Inhibition of human recombinant ARAF at 40 nM related to control ULK1. The method, boiled down: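 Radiometric activity assays in a panel of 327 human recombinant kinases, each run in duplicate at one inhibitor concentration. Activity remaining is expressed as percent of vehicle control, and percent inhibition is calculated as 100% minus percent activity remaining.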

Assay [9] deals with Tyrosine-protein kinase Fyn (Homo sapiens) (UniProt P06241). Briefly: Inhibition of human recombinant FYN at 40 nM in presence of ATP by radiometric assay relative to control.
Assay [10] addresses T3, Homeodomain-interacting protein kinase 4 (Homo sapiens) (UniProt Q8NE63).
T3 sequence (whole entry): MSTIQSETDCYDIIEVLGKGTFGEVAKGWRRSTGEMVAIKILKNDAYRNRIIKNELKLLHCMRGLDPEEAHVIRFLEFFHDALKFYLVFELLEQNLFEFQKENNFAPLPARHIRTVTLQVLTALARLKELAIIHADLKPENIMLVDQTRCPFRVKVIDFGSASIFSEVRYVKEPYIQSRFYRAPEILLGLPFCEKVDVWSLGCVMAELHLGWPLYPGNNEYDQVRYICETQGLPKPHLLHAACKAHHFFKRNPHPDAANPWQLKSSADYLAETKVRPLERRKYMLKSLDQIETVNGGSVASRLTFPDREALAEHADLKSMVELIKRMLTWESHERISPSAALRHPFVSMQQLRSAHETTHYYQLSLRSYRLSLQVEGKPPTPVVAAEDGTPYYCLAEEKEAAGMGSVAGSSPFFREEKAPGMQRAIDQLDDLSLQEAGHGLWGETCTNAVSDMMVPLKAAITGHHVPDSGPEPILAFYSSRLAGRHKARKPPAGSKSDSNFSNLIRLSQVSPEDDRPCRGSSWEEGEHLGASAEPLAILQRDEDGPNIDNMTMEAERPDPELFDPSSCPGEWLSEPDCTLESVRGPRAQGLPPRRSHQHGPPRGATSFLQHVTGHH
Briefly: Inhibition of human recombinant HIPK4 at 40 nM related to control ULK1.

Assay [11] deals with Dual specificity protein kinase CLK1 (Homo sapiens) (UniProt P49759). The assay can be described thus: Inhibition of human recombinant CLK1 at 500 nM related to control ULK1.
In assay [12] the target is Cyclin-dependent kinase 5 (Homo sapiens) (UniProt Q00535). The assay can be described thus: Inhibition of human recombinant CDK5 at 500 nM related to control ULK1.
Chain of Cyclin-dependent kinase 5 (Homo sapiens) (Q00535 whole entry, looked up): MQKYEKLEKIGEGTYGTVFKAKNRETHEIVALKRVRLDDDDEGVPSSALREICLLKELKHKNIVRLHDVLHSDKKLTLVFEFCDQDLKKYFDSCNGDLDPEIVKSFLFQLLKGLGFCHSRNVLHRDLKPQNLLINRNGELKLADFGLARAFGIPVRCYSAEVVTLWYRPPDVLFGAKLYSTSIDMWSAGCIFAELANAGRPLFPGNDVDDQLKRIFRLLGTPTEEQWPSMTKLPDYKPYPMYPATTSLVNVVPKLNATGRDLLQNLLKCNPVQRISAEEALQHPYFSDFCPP

Chain of MAP kinase-activated protein kinase 2 (Homo sapiens) (P49137 whole entry, looked up): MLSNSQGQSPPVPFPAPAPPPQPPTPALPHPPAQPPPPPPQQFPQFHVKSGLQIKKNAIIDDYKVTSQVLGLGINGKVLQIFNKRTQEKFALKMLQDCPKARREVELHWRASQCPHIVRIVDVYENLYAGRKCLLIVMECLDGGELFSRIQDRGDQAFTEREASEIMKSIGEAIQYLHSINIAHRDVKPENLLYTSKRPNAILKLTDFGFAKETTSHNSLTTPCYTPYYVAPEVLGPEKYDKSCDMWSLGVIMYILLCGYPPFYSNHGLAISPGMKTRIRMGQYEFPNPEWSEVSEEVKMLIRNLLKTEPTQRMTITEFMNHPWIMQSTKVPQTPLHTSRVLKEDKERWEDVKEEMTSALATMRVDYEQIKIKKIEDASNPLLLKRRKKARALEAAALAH
Chain of Tyrosine-protein kinase Fyn (Homo sapiens) (P06241 2-537 limits assumed): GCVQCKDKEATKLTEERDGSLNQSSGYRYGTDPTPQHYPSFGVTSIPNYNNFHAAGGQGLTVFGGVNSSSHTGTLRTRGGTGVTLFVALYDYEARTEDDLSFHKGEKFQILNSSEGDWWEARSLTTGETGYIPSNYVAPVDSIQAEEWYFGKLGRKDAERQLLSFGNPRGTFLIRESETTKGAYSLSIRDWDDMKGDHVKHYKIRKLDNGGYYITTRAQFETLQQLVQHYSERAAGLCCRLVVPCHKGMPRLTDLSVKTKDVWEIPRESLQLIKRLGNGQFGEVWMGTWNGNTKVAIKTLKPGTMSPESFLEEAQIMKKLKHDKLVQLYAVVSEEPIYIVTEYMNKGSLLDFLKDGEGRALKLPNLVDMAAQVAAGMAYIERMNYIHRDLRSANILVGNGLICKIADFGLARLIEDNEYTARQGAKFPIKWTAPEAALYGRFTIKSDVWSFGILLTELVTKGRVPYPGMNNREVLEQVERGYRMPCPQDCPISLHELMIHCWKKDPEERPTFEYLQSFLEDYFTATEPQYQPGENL
Chain of Interleukin-1 receptor-associated kinase 1 (Homo sapiens) (P51617 whole entry, looked up): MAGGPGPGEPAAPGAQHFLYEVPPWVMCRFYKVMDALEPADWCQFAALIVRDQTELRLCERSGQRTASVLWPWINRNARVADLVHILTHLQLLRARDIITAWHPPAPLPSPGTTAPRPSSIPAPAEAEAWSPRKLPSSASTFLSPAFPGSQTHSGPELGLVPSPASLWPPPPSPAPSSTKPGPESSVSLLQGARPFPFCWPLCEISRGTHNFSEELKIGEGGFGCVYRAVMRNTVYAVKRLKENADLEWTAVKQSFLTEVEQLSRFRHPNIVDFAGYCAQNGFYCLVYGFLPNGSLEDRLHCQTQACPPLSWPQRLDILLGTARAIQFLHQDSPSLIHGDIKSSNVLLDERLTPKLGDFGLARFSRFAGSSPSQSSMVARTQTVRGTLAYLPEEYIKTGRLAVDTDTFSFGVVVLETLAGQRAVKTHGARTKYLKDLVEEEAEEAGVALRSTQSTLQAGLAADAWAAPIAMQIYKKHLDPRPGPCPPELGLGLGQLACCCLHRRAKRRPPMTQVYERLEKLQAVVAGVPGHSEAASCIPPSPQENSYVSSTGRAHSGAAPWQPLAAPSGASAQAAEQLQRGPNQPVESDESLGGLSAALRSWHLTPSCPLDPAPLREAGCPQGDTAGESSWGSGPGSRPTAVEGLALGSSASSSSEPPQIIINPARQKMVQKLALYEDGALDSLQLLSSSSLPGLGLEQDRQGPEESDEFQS
Chain of Protein-tyrosine kinase 6 (Homo sapiens) (Q13882 whole entry, looked up): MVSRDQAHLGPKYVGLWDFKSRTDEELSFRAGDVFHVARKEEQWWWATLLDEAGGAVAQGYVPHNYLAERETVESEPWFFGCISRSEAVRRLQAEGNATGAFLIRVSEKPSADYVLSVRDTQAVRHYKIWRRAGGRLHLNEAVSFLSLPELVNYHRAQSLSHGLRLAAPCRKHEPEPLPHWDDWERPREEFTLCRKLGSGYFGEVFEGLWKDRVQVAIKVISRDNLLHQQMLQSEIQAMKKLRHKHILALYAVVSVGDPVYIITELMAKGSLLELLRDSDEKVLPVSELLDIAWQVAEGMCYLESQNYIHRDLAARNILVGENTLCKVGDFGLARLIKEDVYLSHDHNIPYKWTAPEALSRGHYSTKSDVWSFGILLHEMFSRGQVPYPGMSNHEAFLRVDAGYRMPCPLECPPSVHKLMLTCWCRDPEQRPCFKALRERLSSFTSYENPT
Chain of Dual specificity protein kinase CLK1 (Homo sapiens) (P49759 whole entry, looked up): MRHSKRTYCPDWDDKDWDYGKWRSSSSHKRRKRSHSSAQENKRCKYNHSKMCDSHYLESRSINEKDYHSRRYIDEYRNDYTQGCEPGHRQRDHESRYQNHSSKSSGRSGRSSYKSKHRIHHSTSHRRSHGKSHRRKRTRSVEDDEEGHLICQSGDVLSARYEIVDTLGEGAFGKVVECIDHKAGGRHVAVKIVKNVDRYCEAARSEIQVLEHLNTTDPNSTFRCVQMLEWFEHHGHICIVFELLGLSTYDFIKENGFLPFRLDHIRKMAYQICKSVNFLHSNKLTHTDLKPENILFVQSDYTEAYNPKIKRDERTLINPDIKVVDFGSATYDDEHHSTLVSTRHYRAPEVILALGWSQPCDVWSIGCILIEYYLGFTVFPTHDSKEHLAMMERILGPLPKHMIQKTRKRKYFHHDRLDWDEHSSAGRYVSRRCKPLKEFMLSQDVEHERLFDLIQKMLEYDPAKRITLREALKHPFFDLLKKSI
Chain of Tyrosine-protein kinase Tec (Homo sapiens) (P42680 whole entry, looked up): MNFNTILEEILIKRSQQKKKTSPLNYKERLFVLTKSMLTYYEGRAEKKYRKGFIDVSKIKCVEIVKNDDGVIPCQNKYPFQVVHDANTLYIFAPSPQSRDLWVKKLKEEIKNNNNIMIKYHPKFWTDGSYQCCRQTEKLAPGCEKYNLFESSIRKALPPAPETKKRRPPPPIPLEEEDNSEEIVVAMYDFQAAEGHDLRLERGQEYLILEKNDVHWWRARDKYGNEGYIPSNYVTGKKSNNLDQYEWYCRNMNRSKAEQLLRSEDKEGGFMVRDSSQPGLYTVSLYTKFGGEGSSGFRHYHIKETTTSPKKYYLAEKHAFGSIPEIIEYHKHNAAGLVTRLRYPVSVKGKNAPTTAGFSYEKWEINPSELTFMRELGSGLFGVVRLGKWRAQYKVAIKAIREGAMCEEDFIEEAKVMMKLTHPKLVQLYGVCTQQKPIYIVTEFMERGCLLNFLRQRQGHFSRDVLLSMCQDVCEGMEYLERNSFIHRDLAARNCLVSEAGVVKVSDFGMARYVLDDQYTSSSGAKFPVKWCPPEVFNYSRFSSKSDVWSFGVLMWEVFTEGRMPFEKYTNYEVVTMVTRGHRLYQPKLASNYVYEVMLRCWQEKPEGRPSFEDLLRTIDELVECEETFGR
Chain of Serine/threonine-protein kinase 32B (Homo sapiens) (Q9NY57 whole entry): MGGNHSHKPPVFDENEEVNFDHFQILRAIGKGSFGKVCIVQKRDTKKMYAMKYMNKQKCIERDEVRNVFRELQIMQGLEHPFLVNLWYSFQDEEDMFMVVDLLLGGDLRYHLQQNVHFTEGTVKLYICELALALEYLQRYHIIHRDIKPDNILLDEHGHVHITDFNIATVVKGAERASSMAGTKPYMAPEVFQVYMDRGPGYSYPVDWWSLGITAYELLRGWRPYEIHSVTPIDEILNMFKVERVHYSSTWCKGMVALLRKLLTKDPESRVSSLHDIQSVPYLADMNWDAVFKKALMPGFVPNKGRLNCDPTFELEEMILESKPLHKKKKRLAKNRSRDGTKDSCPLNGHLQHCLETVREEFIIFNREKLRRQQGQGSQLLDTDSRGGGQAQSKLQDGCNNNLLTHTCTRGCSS

In the case of `CC(C)[C@H](NC(=O)c1cc(-c2cnn3cc(-c4ccc(OCCN5CCCCC5)cc4)cnc23)cs1)C(F)(F)F`, the inhibition in assay [1] worked out at 0%; in assay [2], 0%; in assay [3], 8%. The fold change (FC) in assay [4] came out at 0.41.
With `O=C(N[C@@H](C1CC1)C(F)(F)F)c1cc(-c2cnn3cc(-c4ccc(F)cc4)cnc23)cs1`, the fold change (FC) was determined as 0.04 in assay [5], 0.18 in assay [7], 0 in assay [8] and 0 in assay [10]. In addition, the inhibition in [6] and in assay [9] was 0% in each case.
Turning to `CNC(=O)c1ccccc1Oc1nc(Nc2cc(OC)c(OC)c(OC)c2)ncc1Br`, the fold change (FC) in assay [11] was found to be 0.07; in assay [12] it was 0.77.

The values above are taken from ChEMBL document CHEMBL5653631, “A Potent and Selective ULK1 Inhibitor Suppresses Autophagy and Sensitizes Cancer Cells to Nutrient Stress” (iScience, 2018).
